From PMC9271465 (ESMO Open, 2022)

Key:
EGFR T790M-mutated NSCLC = assay: phase I dose-escalation: efficacy; format: in vivo, patients; details: FAS
Summary of the method: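 Adults with T790M+ NSCLC (ARMS-confirmed) progressing on prior EGFR-TKIs; 3+3 escalation. Oral tablet, empty stomach: single dose day 1, then after 7 days continuous dosing in 21-day cycles (25–300 mg/day) until progression. CT/MRI brain, CT neck/chest/abdomen, bone scan every eight cycles; assessed at baseline, cycles 2, 4, 6, then every 2 cycles. RECIST v1.1 best overall response; disease control confirmed by imaging every 6 weeks.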

[1] = preclinical tolerability in animals; format: in vivo; details: preclinical studies; unpublished data

C=CC(=O)Nc1cc(Nc2ncc(Cl)c(Nc3ccccc3C(=O)C(=O)N(C)C)n2)c(OC)cc1N1CCN(C)CC1 [BPI-15086]
Best overall response: Complete response (EGFR T790M-mutated NSCLC; 25 mg/day (n = 1)): 0 n (%)
Best overall response: Not evaluable (EGFR T790M-mutated NSCLC; 25 mg/day (n = 1)): 0 n (%)
Best overall response: Partial response (EGFR T790M-mutated NSCLC; 25 mg/day (n = 1)): 0 n (%)
Best overall response: Progressive disease (EGFR T790M-mutated NSCLC; 25 mg/day (n = 1)): 1 (100.0) n (%)
Best overall response: Stable disease (EGFR T790M-mutated NSCLC; 25 mg/day (n = 1)): 0 n (%)
PFS, median (95% CI) (EGFR T790M-mutated NSCLC; 25 mg/day (n = 1)): 1.5 (NE-NE) months
Best overall response: Complete response (EGFR T790M-mutated NSCLC; 50 mg/day (n = 3)): 0 n (%)
Best overall response: Not evaluable (EGFR T790M-mutated NSCLC; 50 mg/day (n = 3)): 0 n (%)
Best overall response: Partial response (EGFR T790M-mutated NSCLC; 50 mg/day (n = 3)): 0 n (%)
Best overall response: Progressive disease (EGFR T790M-mutated NSCLC; 50 mg/day (n = 3)): 1 (33.3) n (%)
Best overall response: Stable disease (EGFR T790M-mutated NSCLC; 50 mg/day (n = 3)): 2 (66.7) n (%)
OS, median (95% CI) (EGFR T790M-mutated NSCLC; 50 mg/day (n = 3)): 15.0 (8.4-15.0) months
PFS, median (95% CI) (EGFR T790M-mutated NSCLC; 50 mg/day (n = 3)): 4.3 (1.6-5.8) months
Best overall response: Complete response (EGFR T790M-mutated NSCLC; 100 mg/day (n = 3)): 0 n (%)
Best overall response: Not evaluable (EGFR T790M-mutated NSCLC; 100 mg/day (n = 3)): 0 n (%)
Best overall response: Partial response (EGFR T790M-mutated NSCLC; 100 mg/day (n = 3)): 1 (33.3) n (%)
Best overall response: Progressive disease (EGFR T790M-mutated NSCLC; 100 mg/day (n = 3)): 2 (66.7) n (%)
Best overall response: Stable disease (EGFR T790M-mutated NSCLC; 100 mg/day (n = 3)): 0 n (%)
DOR, median (95% CI) (EGFR T790M-mutated NSCLC; 100 mg/day (n = 3)): 9.7 (NE-NE) months
OS, median (95% CI) (EGFR T790M-mutated NSCLC; 100 mg/day (n = 3)): 16.1 (NE-NE) months
PFS, median (95% CI) (EGFR T790M-mutated NSCLC; 100 mg/day (n = 3)): 1.6 (1.5-12.6) months
Best overall response: Complete response (EGFR T790M-mutated NSCLC; 200 mg/day (n = 7)): 0 n (%)
Best overall response: Not evaluable (EGFR T790M-mutated NSCLC; 200 mg/day (n = 7)): 1 (14.3) n (%)
Best overall response: Partial response (EGFR T790M-mutated NSCLC; 200 mg/day (n = 7)): 2 (28.6) n (%)
Best overall response: Progressive disease (EGFR T790M-mutated NSCLC; 200 mg/day (n = 7)): 3 (42.9) n (%)
Best overall response: Stable disease (EGFR T790M-mutated NSCLC; 200 mg/day (n = 7)): 1 (14.3) n (%)
DOR, median (95% CI) (EGFR T790M-mutated NSCLC; 200 mg/day (n = 7)): 6.7 (3.7-9.8) months
PFS, median (95% CI) (EGFR T790M-mutated NSCLC; 200 mg/day (n = 7)): 3.0 (1.6-11.3) months
Best overall response: Complete response (EGFR T790M-mutated NSCLC; 300 mg/day (n = 3)): 0 n (%)
Best overall response: Not evaluable (EGFR T790M-mutated NSCLC; 300 mg/day (n = 3)): 1 (33.3) n (%)
Best overall response: Partial response (EGFR T790M-mutated NSCLC; 300 mg/day (n = 3)): 0 n (%)
Best overall response: Progressive disease (EGFR T790M-mutated NSCLC; 300 mg/day (n = 3)): 0 n (%)
Best overall response: Stable disease (EGFR T790M-mutated NSCLC; 300 mg/day (n = 3)): 2 (66.7) n (%)
OS, median (95% CI) (EGFR T790M-mutated NSCLC; 300 mg/day (n = 3)): 9.2 (NE-NE) months
PD, patients (EGFR T790M-mutated NSCLC; 25-mg/day): 100%
PR, patients (EGFR T790M-mutated NSCLC; 25-mg/day, 50-mg/day, and 300-mg/day groups): none of the patients
PD, patients (EGFR T790M-mutated NSCLC; 50-mg/day): 33.3%
DCR (EGFR T790M-mutated NSCLC; 50-mg/day, 2/3 patients): 66.7%
PD, patients (EGFR T790M-mutated NSCLC; 100-mg/day): 66.7%
PR, patients (EGFR T790M-mutated NSCLC; 100-mg/day): 33.3%
DCR (EGFR T790M-mutated NSCLC; 100-mg/day, 1/3 patients): 33.3%
PD, patients (EGFR T790M-mutated NSCLC; 200-mg/day): 42.9%
PR, patients (EGFR T790M-mutated NSCLC; 200-mg/day): 28.6%
DCR (EGFR T790M-mutated NSCLC; 200-mg/day, 3/7 patients): 42.9%
DCR (EGFR T790M-mutated NSCLC; 300-mg/day, 2/3 patients): 66.7%
Best overall response: Complete response (EGFR T790M-mutated NSCLC; All (n = 17)): 0 n (%)
Best overall response: Not evaluable (EGFR T790M-mutated NSCLC; All (n = 17)): 2 (11.8) n (%)
Best overall response: Partial response (EGFR T790M-mutated NSCLC; All (n = 17)): 3 (17.6) n (%)
Best overall response: Progressive disease (EGFR T790M-mutated NSCLC; All (n = 17)): 7 (41.2) n (%)
Best overall response: Stable disease (EGFR T790M-mutated NSCLC; All (n = 17)): 5 (29.4) n (%)
DOR, median (95% CI) (EGFR T790M-mutated NSCLC; All (n = 17)): 9.7 (3.7-9.8) months
OS, median (95% CI) (EGFR T790M-mutated NSCLC; All (n = 17)): 15.0 (8.4-16.1) months
PFS, median (95% CI) (EGFR T790M-mutated NSCLC; All (n = 17)): 1.6 (1.6-5.3) months
CR, patients (EGFR T790M-mutated NSCLC; all 17 patients): No patients showed CR
DCR (EGFR T790M-mutated NSCLC; all 17 patients): 47.1%
ORR (EGFR T790M-mutated NSCLC; all 17 patients): 17.6%
PD, patients (EGFR T790M-mutated NSCLC; all 17 patients): 41.2%
confirmed PR, patients (EGFR T790M-mutated NSCLC; all 17 patients): 17.6%
could not be assessed for response, patients (EGFR T790M-mutated NSCLC; all 17 patients): 11.8%
response (EGFR T790M-mutated NSCLC; one patient of the 25-mg/day dose group): no response was observed
PD, patients (EGFR T790M-mutated NSCLC; three patients in the 300-mg/day group): None
tolerability in animals [1]: well tolerated
